Shown are actives, neighbours in structure and some others; about 1.7% of the full set was active somewhere.
Scp1 inh = inhibitors of human Scp-1 phosphatase. Recombinant Scp1, phosphopeptide, malachite green phosphate absorbance. inhibition, % at 20 µM. actives 0.88% (n = 340,000). AID 493091;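 active = inhibition above about 50% at 20 µM, limit read from the data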
Target sequence (Q9GZU7 76-261 limits assumed): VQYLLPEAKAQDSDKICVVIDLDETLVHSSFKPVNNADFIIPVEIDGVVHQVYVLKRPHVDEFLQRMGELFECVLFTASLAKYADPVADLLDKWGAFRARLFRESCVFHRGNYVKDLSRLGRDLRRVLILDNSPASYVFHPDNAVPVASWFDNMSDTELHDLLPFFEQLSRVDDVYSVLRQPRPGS
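Material: truncated SCP-1 phosphatase (76-261aa) / Buffer or medium: 50 mM Tris acetate pH 5.5, 0.005% Tween-20, 10 mM MgCl2 / Compound dosing: one concentration, 20 µM, with 1.0% DMSO / Incubation: 45 min room-temperature reaction, 5 min colour, 30 min stabiliser / Detection: colorimetric free-phosphate detection, absorbance 630 nm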
LMPTP block = blocks human LMPTP phosphatase | actives 0.22% (n = 360,000) | inhibition, % at 20 µM | recombinant LMPTP-A, OMFP fluorogenic substrate, fluorescence intensity | P24666;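 active = compounds that cut the enzyme signal by at least half of the control window in the single-dose screen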
Target sequence (P24666 whole entry, looked up): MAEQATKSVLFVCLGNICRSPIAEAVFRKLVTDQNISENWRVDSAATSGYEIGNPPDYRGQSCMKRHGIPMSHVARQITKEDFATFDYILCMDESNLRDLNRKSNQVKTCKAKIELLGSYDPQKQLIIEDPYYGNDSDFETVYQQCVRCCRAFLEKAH
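Test system: LMPTP-A, protein tyrosine phosphatase of low molecular weight; Input: 0.625 nM enzyme; Incubation: 50 min dark incubation at room temperature; Signal: endpoint fluorescence intensity from OMFP dephosphorylation; Read-out basis: % inhibition versus control wells.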
SUMO1 PPI mod = SUMO1-SIM interaction modulation; inhibition, % at 20 µM; actives 0.33% (n = 360,000); SUMO1 binding to a labelled peptide, TR-FRET, 1 h; P63165; in the data active = inhibition above about 37%
Target sequence (P63165 whole entry, looked up): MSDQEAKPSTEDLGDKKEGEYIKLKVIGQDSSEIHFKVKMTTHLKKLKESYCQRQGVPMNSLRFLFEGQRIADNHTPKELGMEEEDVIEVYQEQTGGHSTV
DNMT1 block = DNMT1 (human) enzyme inhibition. P26358. DNMT1 molecular beacon, Hinp1I cleavage, fluorescence. inhibition (reported as % activation of signal), % at 10 µM. actives 0.83% (n = 360,000); in the data active = inhibition above about 50%
STEP inh = inhibitors of human striatal-enriched phosphatase STEP; P54829; recombinant STEP, OMFP fluorogenic substrate, fluorescence; inhibition, % at 20 µM; actives 0.25% (n = 360,000); AID 588621;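 active = inhibition at 20 µM, scaled per plate between control wells, above about 37%, limit read from the data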
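Test system: STEP tyrosine phosphatase / Reagent: OMFP at 25 µM / Doses: 20 µM, 1% DMSO / Read-out: percent inhibition scaled to no-enzyme and uninhibited-enzyme controls, plate-pattern corrected / Detection: FITC-channel fluorescence of OMFP product / Medium: Bis-Tris buffer pH 6.0, 2.5 mM DTT, 0.005% Tween 20 / Schedule: 20 min at room temperature, dark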
Scp1 confirm = Scp-1 (human) inhibition, single-dose confirmed; shares compounds with Scp1 inh; actives 61% (n = 2,500); inhibition, % at 20 µM; recombinant SCP-1 catalytic domain, phosphate release, malachite green absorbance
Scp-1 MG ctr = interferes with malachite green readout, flagging false Scp-1 hits | 2,500 tested, under 10 active | Colorimetric interference counterscreen, malachite green absorbance 630 nm | AID 540313 | apparent inhibition (interference), % at 20 µM | shares compounds with Scp1 inh;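 note: compounds added after enzyme reaction finished so only phosphate colour detection is probed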
Scp-1 Tm shift = Scp-1 (human) binding by thermal shift; Recombinant SCP1, Sypro Orange thermal shift Tm; AID 540329; thermal shift relative to vanadate control, % at 40 µM; actives 25% (n = 1,500); shares compounds with Scp1 inh;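 active = substances whose mean melting-temperature shift, as a percentage of the reference inhibitor's shift, reaches about 5.3%, limit read from the data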
Hits are given with their value.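 Rule for the calls, unless noted: active = inhibition of at least 30% at 20 µM; inactive = the rest.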

C/C(=N\NC(=O)c1cc(Cl)ccc1O)c1ccc(Br)s1 was read as Scp1 inh 93, LMPTP block inactive, SUMO1 PPI mod inactive, DNMT1 block inactive, STEP inh inactive, Scp1 confirm 80, Scp-1 MG ctr inactive and Scp-1 Tm shift inactive.
CC(=NNC(=S)N1CCCC1)c1ccccn1 was read as LMPTP block inactive, SUMO1 PPI mod inactive, DNMT1 block inactive and STEP inh inactive.
For C=CCOc1cccn2c(N(C=O)Cc3ccccc3)c(CC)nc12 the results were LMPTP block inactive, SUMO1 PPI mod inactive, DNMT1 block inactive and STEP inh inactive.
`C[N+]1(CC2COC3(CCCCC3)O2)CCCC1` (configuration not stated) gave Scp1 inh 61, LMPTP block inactive, SUMO1 PPI mod inactive, DNMT1 block inactive, STEP inh inactive, Scp1 confirm inactive and Scp-1 MG ctr inactive.
N#CCSc1ccccc1NC(=O)COC(=O)CCN1C(=O)C2CC=CCC2C1=O (configuration not stated) was read as Scp1 inh inactive, LMPTP block inactive, SUMO1 PPI mod inactive, DNMT1 block inactive and STEP inh inactive.
COc1cc(/C=C/C(=O)O)cc(S(=O)(=O)NNC(=O)c2cc(C)oc2C)c1OC was read as Scp1 inh 52.8, LMPTP block inactive, SUMO1 PPI mod inactive, DNMT1 block inactive, STEP inh inactive, Scp1 confirm 48.9, Scp-1 MG ctr inactive and Scp-1 Tm shift inactive.
CCCCn1c(SCC(=O)NCc2ccco2)nnc1-c1ccoc1C was read as Scp1 inh 97.2, LMPTP block inactive, SUMO1 PPI mod inactive, DNMT1 block inactive, STEP inh inactive, Scp1 confirm 76.7, Scp-1 MG ctr inactive and Scp-1 Tm shift inactive.
For Cn1c(=O)c(=O)n(C)c2cc(S(=O)(=O)N3CCCC3C(=O)Nc3ccccc3F)ccc21 (configuration not stated) the results were Scp1 inh inactive, LMPTP block inactive, SUMO1 PPI mod inactive, DNMT1 block inactive, STEP inh inactive, Scp1 confirm inactive and Scp-1 MG ctr inactive.
`COc1cc(Br)cc2cc(C(=O)N3CCN(C(=O)c4ccco4)CC3)c(=O)oc12` gave Scp1 inh 56.4, LMPTP block inactive, SUMO1 PPI mod inactive, DNMT1 block inactive, STEP inh inactive, Scp1 confirm inactive and Scp-1 MG ctr inactive.
Screening COc1ccc(OC)c(-c2nc3ccccc3nc2-c2ccccc2)c1 returned Scp1 inh 58.5, LMPTP block inactive, SUMO1 PPI mod inactive, DNMT1 block inactive, STEP inh inactive, Scp1 confirm inactive and Scp-1 MG ctr inactive.
CCN1C(=O)[C@@H]2[C@@H](c3ccc(SC4CCCCC4)c(OC)c3)N3CCCC[C@@]3(C(=O)OC)[C@@H]2C1=O was read as Scp1 inh 52.9, LMPTP block inactive, SUMO1 PPI mod inactive, DNMT1 block inactive, STEP inh inactive, Scp1 confirm inactive and Scp-1 MG ctr inactive.
For COc1ccc(S(=O)(=O)CCC(=O)N2CCN(c3ccc([N+](=O)[O-])cc3)CC2)cc1 the results were Scp1 inh inactive, LMPTP block inactive, SUMO1 PPI mod inactive, DNMT1 block inactive and STEP inh inactive.
For O=C1NCCN1CCNS(=O)(=O)c1ccc(F)c(Cl)c1 the results were Scp1 inh inactive, LMPTP block inactive, SUMO1 PPI mod inactive, DNMT1 block inactive, STEP inh inactive, Scp1 confirm inactive and Scp-1 MG ctr inactive.
For O=C(CCC1CCN(C(=O)c2cc(C(F)(F)F)ccc2Cl)CC1)NC1CC1 the results were Scp1 inh inactive, LMPTP block inactive, SUMO1 PPI mod inactive, DNMT1 block inactive and STEP inh inactive.
COc1cccc2cc(C(=O)N3CCN(C(=O)c4ccco4)CC3)c(=O)oc12 was read as Scp1 inh inactive, LMPTP block inactive, SUMO1 PPI mod inactive, DNMT1 block inactive and STEP inh inactive.
`CCOC(=O)CN1C(=O)N[C@H](c2ccc(Br)cc2)C(C(C)=O)=C1C` gave Scp1 inh 76, LMPTP block inactive, SUMO1 PPI mod inactive, DNMT1 block inactive, STEP inh inactive, Scp1 confirm inactive and Scp-1 MG ctr inactive.
Screening Cn1nc(-c2ccccc2)nc1-c1ccccc1 returned Scp1 inh inactive, LMPTP block inactive, SUMO1 PPI mod inactive, DNMT1 block inactive and STEP inh inactive.
`COCCNC(=S)Nc1ccc(N2CCOCC2)c(S(=O)(=O)Nc2ccc(Cl)cc2)c1` gave LMPTP block inactive, SUMO1 PPI mod inactive, DNMT1 block inactive and STEP inh inactive.
`COc1cccc(CNC(=O)CN(C)S(=O)(=O)c2ccc(Br)s2)c1` gave Scp1 inh inactive, LMPTP block inactive, SUMO1 PPI mod inactive, DNMT1 block inactive and STEP inh inactive.
Screening COc1ccccc1NS(=O)(=O)c1ccc(OC)c([N+](=O)[O-])c1 returned Scp1 inh inactive, LMPTP block inactive, SUMO1 PPI mod inactive, DNMT1 block inactive and STEP inh inactive.
`O=C(COc1ccc(S(=O)(=O)NCc2ccccc2)cc1)NCc1cccnc1` gave Scp1 inh inactive, LMPTP block inactive, SUMO1 PPI mod inactive, DNMT1 block inactive and STEP inh inactive.
Screening O=C(NCc1ccccn1)C1CCN(S(=O)(=O)c2ccccc2)CC1 returned Scp1 inh inactive, LMPTP block inactive, SUMO1 PPI mod inactive, DNMT1 block inactive and STEP inh inactive.
CC(=O)NCCc1ccc(S(=O)(=O)Nc2ccc(NC(=O)c3ccc(F)cc3)cc2)cc1 was read as Scp1 inh inactive, LMPTP block inactive, SUMO1 PPI mod inactive, DNMT1 block inactive and STEP inh inactive.
For O=C(CSc1nc2ccccc2c(=O)n1Cc1ccco1)NCc1ccco1 the results were Scp1 inh 74.4, LMPTP block inactive, SUMO1 PPI mod inactive, DNMT1 block inactive, STEP inh inactive, Scp1 confirm 74.2, Scp-1 MG ctr inactive and Scp-1 Tm shift inactive.
For Cc1cccc(NC(=O)COc2ccc(/C=C\c3[nH]c(=O)[nH]c(=O)c3[N+](=O)[O-])cc2)c1 the results were Scp1 inh 78.7, LMPTP block 55.2, SUMO1 PPI mod inactive, DNMT1 block inactive, STEP inh inactive, Scp1 confirm 73.7, Scp-1 MG ctr inactive and Scp-1 Tm shift 5.5.
`C=CCOc1ccc(Br)cc1/C=C1/SC(=Nc2ccc(C(=O)O)cc2)NC1=O` gave Scp1 inh 86, LMPTP block 81, SUMO1 PPI mod inactive, DNMT1 block inactive, STEP inh 65, Scp1 confirm 75, Scp-1 MG ctr inactive and Scp-1 Tm shift inactive.

Screening results: PubChem BioAssay, Sanford-Burnham Center for Chemical Genomics
